High-throughput results from PubChem.
Rows were chosen to be rich in hits. Some 3.3% of all compounds tested hit in one or more screens of this group.
NFkB transloc pot: enhances IL-1B driven NFkB nuclear translocation; HUVEC IL-1B NFkB p65 nuclear translocation imaging; activation, % at 2 µM; actives 0.3% (n = 94,000); AID 819;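 active = activation above 40%, about the mean plus 3 SD, also judged a hit on visual image review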;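 also: percent activation is computed from the nuclear over cytoplasmic p65 intensity ratio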
Rev-RRE block: disrupts HIV-1 Rev binding to RRE RNA; P05866; actives 0.79% (n = 97,000); AID 704; Rev peptide-RRE RNA binding, FRET; inhibition, % at 8 µM;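 active = inhibition above the screen-wide mean plus 3 SD, cut at about 35% in these data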;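 also: 0% = median DMSO wells and 100% = median Neomycin B control wells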
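Assay system: Rev peptide and RRE RNA, both fluorescently labelled; times: 5 min preincubation and 15 min binding, 25 °C; detection: FRET, ex 480 nm, em 540 and 671 nm; read-out basis: % inhibition from 671/540 nm acceptor-to-donor ratio, scaled between controls; benchmarks: DMSO low control, neomycin B high control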
HUVEC tox IL1B: toxic to HUVEC cells under IL-1B stimulation; cell count reduction, % at 2 µM; actives 0.41% (n = 94,000); HUVEC cell count loss, Hoechst imaging, IL-1B stimulated;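 active = cell count reduction more than 3 SD above the screen-wide mean, cut at about 70% in these data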;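 also: normalized per plate to untreated control cells as the no-loss baseline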
Measles CPE: protection of cells from measles virus | Measles virus-infected cells, CPE protection, absorbance | protection (pct of control), % at 4 µM | actives 1.5% (n = 140,000); in the data active = protection mostly above about 24%, no sharp cut-off; inactive = mostly below about 26%
IL1B NFkB inh: blocks IL-1B driven NFkB nuclear translocation in HUVEC cells; HUVEC IL-1B NFkB p65 nuclear translocation imaging; inhibition, % at 2 µM; actives 0.43% (n = 94,000);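 active = inhibition above about 30% together with a positive call from visual inspection of the well image, limit read from the data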;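 also: nuclear over cytoplasmic p65 intensity ratio measured by imaging; 0% = IL-1B stimulated DMSO wells and 100% = unstimulated DMSO wells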
FAK inh: inhibitors of human focal adhesion kinase | biochemical FAK kinase activity assay | inhibition, %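 (tested at 7 µM)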 | actives 0.84% (n = 97,000); in the data active = inhibition above about 19%;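 also: 0% = DMSO and 100% = reference compound high control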
Target sequence (Q05397 whole entry, looked up): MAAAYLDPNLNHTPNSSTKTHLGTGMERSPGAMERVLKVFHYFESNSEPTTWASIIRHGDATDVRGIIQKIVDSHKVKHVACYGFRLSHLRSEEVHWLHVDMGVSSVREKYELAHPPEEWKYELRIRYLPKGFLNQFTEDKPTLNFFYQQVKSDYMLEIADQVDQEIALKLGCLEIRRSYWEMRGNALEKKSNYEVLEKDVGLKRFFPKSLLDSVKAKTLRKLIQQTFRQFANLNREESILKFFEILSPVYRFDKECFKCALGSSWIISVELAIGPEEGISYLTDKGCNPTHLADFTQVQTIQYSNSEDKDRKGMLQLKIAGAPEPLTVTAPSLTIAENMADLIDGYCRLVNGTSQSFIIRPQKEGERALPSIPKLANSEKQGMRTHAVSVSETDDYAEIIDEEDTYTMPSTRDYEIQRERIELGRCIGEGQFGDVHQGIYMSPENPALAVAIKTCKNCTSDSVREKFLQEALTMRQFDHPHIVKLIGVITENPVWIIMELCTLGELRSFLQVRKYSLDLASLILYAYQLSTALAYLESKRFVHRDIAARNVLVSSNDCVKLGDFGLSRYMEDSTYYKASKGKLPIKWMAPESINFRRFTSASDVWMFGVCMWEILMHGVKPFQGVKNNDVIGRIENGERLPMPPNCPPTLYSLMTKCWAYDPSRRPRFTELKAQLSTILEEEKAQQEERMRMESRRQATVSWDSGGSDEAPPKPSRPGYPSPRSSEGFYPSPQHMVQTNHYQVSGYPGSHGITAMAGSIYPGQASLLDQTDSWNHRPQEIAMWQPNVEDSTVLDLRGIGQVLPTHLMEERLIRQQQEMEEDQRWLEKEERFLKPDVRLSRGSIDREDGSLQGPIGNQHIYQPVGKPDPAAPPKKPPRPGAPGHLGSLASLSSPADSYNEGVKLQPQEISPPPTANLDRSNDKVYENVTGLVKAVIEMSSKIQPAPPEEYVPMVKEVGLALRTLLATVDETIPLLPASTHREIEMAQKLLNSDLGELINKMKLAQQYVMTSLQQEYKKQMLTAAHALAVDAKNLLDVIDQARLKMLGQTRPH
The depositor's hits bear a star; · = no result shown; [ ] = dose if it differs, or a comment.

SMILES	NFkB transloc pot	Rev-RRE block	HUVEC tox IL1B	Measles CPE	IL1B NFkB inh	FAK inh
COC(=O)c1ccc2c(=O)n(CCCCCC(=O)NCc3ccc4c(c3)OCO4)c(=O)[nH]c2c1	-25	-5	90*	5	25	15
CC(C)CNC(=O)c1ccccc1NC(=O)CCSc1ccccc1	·	·	·	4	·	·
COc1cccc(Cn2c(NCC(C)C)nc3c2c(=O)n(C)c(=O)n3C)c1	27	-3	74*	10	-27	0
c1ccc(CC2CCN(C3=Nc4cccc5cccc3c45)CC2)cc1	6	42*	-138	29	-6	2
N#C/C(C(=O)c1ccccc1)=C1/SC=C(N)N1c1ccccc1	-16	118*[fluorescence artefact?]	-30	4	16	4
COC(=O)c1[nH]c2cc(C)ccc2c1NC(=O)CN1CCN(c2ccccc2OC)CC1	-1	0	-13	7	1	-2
Fc1ccc(-c2csc(/C=C/c3ccc4c(c3)OCO4)n2)cc1	·	·	·	8	·	·
N=C1C(c2nc3ccccc3[nH]2)=C(O)CN1NC(=O)COc1cccc(F)c1	·	·	·	10	·	·
O=C(Nc1nc2ccccc2n1CCOc1ccc(Cl)cc1)c1ccco1	0	9	-2	40*	0	5
Cn1c(-c2ccccc2)cnc1SCC(=O)N1CCCCC1	-3	-7	-21	18*	3	3
CC(C)NC(=S)NC(=O)/C=C/c1ccc(F)cc1	·	·	·	36*	·	·
Cc1nc(CC(=O)c2ccc(O)cc2O)cs1	5	0	-14	7	-5	1
CCOC(=O)C(NC(=O)CC)(Nc1ccccc1)C(F)(F)F (stereo not given)	·	·	·	24*	·	·
O=C(NC1CCCC1)C(c1cccs1)N(C(=O)c1ccco1)c1ccc2c(c1)OCO2 (stereo not given)	-7	2	9	15	7	-3
Cc1ccc(S(=O)(=O)NC(=O)c2ccc(-c3ccc(-c4ccccc4)cc3)o2)c(C)c1	·	·	·	1	·	·
CN(C)c1cc[n+](CC(=O)Nc2cc(C(F)(F)F)ccc2Cl)cc1	1	-8	2	64*	-1	-1
O=C(Oc1ccc(N(Cc2cccs2)C2=NS(=O)(=O)c3ccccc32)cc1)c1ccccc1F	12	5	14	28*	-12	1
O=S(=O)(Nc1cccnc1Cl)c1ccc2c(c1)OCCO2	-10	6	0	33*	10	-6
CC(=O)N(CCCN1CCOCC1)Cc1ccncc1	-4	6	-10	57*	4	1
O=C(Nc1ccccc1)Nc1cc(Cl)cc(Cl)c1	-2	11	5	63*	2	5
CCOc1ccc(C(=O)NCC2CCCO2)cc1 (stereo not given)	56*	0	-25	2	-56	1
O=C(CN(c1cccc(C(F)(F)F)c1)S(=O)(=O)c1ccc(Cl)c([N+](=O)[O-])c1)NCc1ccc(F)cc1	·	·	·	5	·	·
O=C1N(c2cccc3ccccc23)C(c2ccccc2)N2CCCN12 (stereo not given)	·	·	·	20*	·	·
Cc1ccc(C(=O)N2CCN(c3cc(=O)[nH]nc3-c3ccccc3)CC2)cc1	-2	3	-9	38*	2	-5
O=C(CC1Nc2ccccc2NC1=O)c1ccccc1 (stereo not given)	-2	73*	2	21	2	4
SMILES	NFkB transloc pot	Rev-RRE block	HUVEC tox IL1B	Measles CPE	IL1B NFkB inh	FAK inh
CCn1c(CSc2nccn2C)nc2cc(C(=O)O)ccc21	-5	22	5	51*	5	8
CCOC(=O)[C@H]1NN=C(C(=O)OC)[C@@H]1c1ccccc1	·	·	·	7	·	·
CC(C)(C)NC(=O)c1ccc2nsnc2c1	·	·	·	7	·	·
CCOC(=O)/C(C#N)=C1\CCCN1CC(N)=S	·	·	·	6	·	·
O=C(NC(=S)N1CCN(c2ccc(C(F)(F)F)cc2[N+](=O)[O-])CC1)c1cccs1	·	·	·	12	·	·
Cc1cc2c(cc1C)NC(c1c(C)n(C)n(-c3ccccc3)c1=O)C1=C(CC(C)(C)CC1=O)N2 (stereo not given)	5	107*[fluorescence artefact?]	19	0	-5	-3
O=C(Cc1cscn1)c1ccc(O)cc1O	·	8	·	36*	·	1
CCOc1ccc(C2C(C#N)=C(N)SC(N)=C2C#N)cc1OCC	·	·	·	9	·	·
O=c1[nH]cnc2c1sc1nc(-c3ccccc3)c3c(c12)CCCC3	·	·	·	13	·	·
COc1ccc(C2C(C(=O)O)CC(=O)N2C2CCCCC2)cc1 (stereo not given)	36	1	-39	48*	-36	1
CCOC(=O)C1=C(CSc2nc(CC)c(C)cc2C#N)OC(N)=C(C#N)C1c1ccccc1 (stereo not given)	20	18	-21	11	-20	1
CN(C)[C@@H]1CCC[C@@H]1OC(=O)C(c1ccccc1)c1ccccc1	·	·	·	10	·	·
COc1ccc(OC)c(NC(=O)COC(=O)CCCN2C(=O)c3ccccc3C2=O)c1	·	·	·	5	·	·
O=C(CN1CCCCC1)N1CCCc2ccccc21	13	6	10	9	-13	7
O=C(CSc1nnc(-c2ccc(F)cc2)c2ccccc12)Nc1c(F)cccc1F	·	·	·	37*	·	·
COC(=O)c1cccc(NC(=O)CN2CCN(Cc3ccccc3)CC2)c1	-4	1	-6	12	4	0
Cc1ccc(C(=O)C[n+]2cccc3ccccc32)cc1	-12	34	-3	7	12	2
CC1C/C(=C/c2cccn2C)C(=O)/C(=C/c2cccn2C)C1 (stereo not given)	23	136*[fluorescence artefact?]	0	1	-23	-1
CCOC(=O)C(NC(=O)CC)(Nc1ccccc1OC)C(F)(F)F (stereo not given)	3	0	-14	37	-3	-1
CCOC(=O)CCSc1nc(C(C)(C)C)cc(C(F)(F)F)c1C#N	2	10	26	18	-2	-1
Cc1cc2oc(=O)cc(Cn3nnc(-c4ccc(Cl)cc4)n3)c2cc1C(C)C	·	·	·	7	·	·
CCCCC1(C)OC(=O)C(=Cc2ccc(N(C)C)cc2)C(=O)O1 (stereo not given)	5	54*	22	14	-5	-5
COc1ccc(/C=N/N2CCOCC2)cc1COc1ccc(Cl)cc1	·	·	·	2	·	·
CCN(C(=O)COC(=O)c1cccnc1Nc1ccccc1F)C1CCS(=O)(=O)C1 (stereo not given)	·	·	·	9	·	·
Cc1ccc(S(=O)(=O)Nc2nc3ccccc3nc2NCc2ccco2)cc1	6	46*	-11	14	-6	-2
SMILES	NFkB transloc pot	Rev-RRE block	HUVEC tox IL1B	Measles CPE	IL1B NFkB inh	FAK inh
COc1cccc(Nc2nc3ccccc3nc2-n2nc(C)cc2C)c1	5	23	12	2	-5	-1
Cc1cc(Br)ccc1OCC(=O)NNC(=O)c1cnccn1	·	·	·	37*	·	·
Cc1ccc(Nc2nnc(SCC(=O)NCCN3C(=O)CSC3=O)s2)cc1C	·	·	·	5	·	·
Cc1ccc(-c2ccc(=O)[nH]n2)cc1	-98	7	82*	3	98*	-2
CN(C(=O)c1ccncc1)c1nnc(-c2cnccn2)s1	14	-2	-54	32*	-14	0
Cc1ccc(-c2[nH]ncc2/C=C(\C#N)C(=O)NC2CCCCC2)cc1	-3	12	-99	70*	3	9
COC(=O)c1sccc1NC(=O)COc1ccccc1Cl	·	·	·	4	·	·
